From ChEMBL document CHEMBL2057082, “Discovery of N-(4-methoxy-7-methylbenzo[d]thiazol-2-yl)isonicatinamide, ML293, as a novel, selective and brain penetrant positive allosteric modulator of the muscarinic 4 (M4) receptor” (Bioorg Med Chem Lett, 2012)
The source made the active and inactive calls. The rule behind the calls is not given here.

What was measured:
[1] = target: T1, Muscarinic acetylcholine receptor M5 (Homo sapiens) (UniProt P08912); experiment: Activity at human M5 receptor expressed in CHO cells coexpressing Gqi5 assessed as effect on acetylcholine induced calcium mobilization up to 30 uM incubated for 144 secs prior to acetylcholine addition by Fluo-4-AM staining; type: functional, cell-based
T1 sequence (whole entry): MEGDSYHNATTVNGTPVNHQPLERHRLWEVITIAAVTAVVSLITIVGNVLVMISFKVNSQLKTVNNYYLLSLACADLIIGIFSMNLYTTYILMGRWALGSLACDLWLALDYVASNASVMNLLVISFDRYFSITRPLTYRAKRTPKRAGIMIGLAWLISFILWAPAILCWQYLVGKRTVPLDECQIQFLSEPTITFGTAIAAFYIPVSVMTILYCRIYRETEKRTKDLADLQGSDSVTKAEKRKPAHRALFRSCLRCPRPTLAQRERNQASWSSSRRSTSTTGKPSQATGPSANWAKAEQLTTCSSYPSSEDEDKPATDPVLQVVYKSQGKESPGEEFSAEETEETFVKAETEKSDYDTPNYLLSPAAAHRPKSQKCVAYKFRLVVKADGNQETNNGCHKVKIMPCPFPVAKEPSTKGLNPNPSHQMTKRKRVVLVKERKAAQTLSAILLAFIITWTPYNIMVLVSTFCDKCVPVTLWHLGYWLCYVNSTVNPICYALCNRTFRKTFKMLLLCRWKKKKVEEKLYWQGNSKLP

[2] = Intrinsic clearance in rat liver microsomes; type: ADME, Microsome; conditions: read-out: CLH
Summary of the method: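 Intrinsic clearance was measured in human and rat hepatic microsomes to assess oxidative metabolism, with predicted hepatic clearance given in mL/min/kg.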

[3] = AUC in rat at 1 mg/kg, iv; type: ADME, organism-based; design: dose 1 mg/kg, route intravenous; conditions: plasma
[4] = target: Muscarinic acetylcholine receptor M3 (Homo sapiens) (UniProt P20309); experiment: Activity at human M3 receptor expressed in CHO cells coexpressing Gqi5 assessed as effect on acetylcholine induced calcium mobilization up to 30 uM incubated for 144 secs prior to acetylcholine addition by Fluo-4-AM staining; type: functional, cell-based
Chain of Muscarinic acetylcholine receptor M3 (Homo sapiens) (P20309 whole entry, looked up): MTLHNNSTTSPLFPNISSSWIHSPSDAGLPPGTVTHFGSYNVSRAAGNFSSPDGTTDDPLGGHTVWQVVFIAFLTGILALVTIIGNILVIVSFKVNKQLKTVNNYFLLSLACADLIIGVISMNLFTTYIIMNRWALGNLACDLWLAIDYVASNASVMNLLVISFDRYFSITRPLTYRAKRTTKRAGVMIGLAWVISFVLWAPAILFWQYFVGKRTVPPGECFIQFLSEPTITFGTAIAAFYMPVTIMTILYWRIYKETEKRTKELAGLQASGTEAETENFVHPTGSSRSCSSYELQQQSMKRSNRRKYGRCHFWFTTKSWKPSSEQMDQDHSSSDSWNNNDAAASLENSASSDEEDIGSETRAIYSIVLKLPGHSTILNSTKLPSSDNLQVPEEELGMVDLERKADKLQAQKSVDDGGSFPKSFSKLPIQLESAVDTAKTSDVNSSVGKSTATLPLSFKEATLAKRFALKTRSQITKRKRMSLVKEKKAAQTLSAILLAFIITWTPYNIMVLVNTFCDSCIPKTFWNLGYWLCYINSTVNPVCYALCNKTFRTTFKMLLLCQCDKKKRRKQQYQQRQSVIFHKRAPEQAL

Plasma [5] = experiment: Fraction unbound in rat plasma; type: ADME, cell-free
Summary of the method: (§1)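 Plasma protein binding was measured by equilibrium dialysis in human and rat plasma and reported as % unbound.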

[6] = target: T2, Muscarinic acetylcholine receptor M4 (Homo sapiens, UniProt P08173); experiment: Positive allosteric modulation of human M4 receptor expressed in CHO-K1 cells coexpressing Gqi5 assessed as potentiation of acetylcholine-mediated calcium mobilization incubated for 144 secs prior to acetylcholine addition by Fluo-4-AM staining; type: functional, cell-based
T2 sequence (P08173 whole entry): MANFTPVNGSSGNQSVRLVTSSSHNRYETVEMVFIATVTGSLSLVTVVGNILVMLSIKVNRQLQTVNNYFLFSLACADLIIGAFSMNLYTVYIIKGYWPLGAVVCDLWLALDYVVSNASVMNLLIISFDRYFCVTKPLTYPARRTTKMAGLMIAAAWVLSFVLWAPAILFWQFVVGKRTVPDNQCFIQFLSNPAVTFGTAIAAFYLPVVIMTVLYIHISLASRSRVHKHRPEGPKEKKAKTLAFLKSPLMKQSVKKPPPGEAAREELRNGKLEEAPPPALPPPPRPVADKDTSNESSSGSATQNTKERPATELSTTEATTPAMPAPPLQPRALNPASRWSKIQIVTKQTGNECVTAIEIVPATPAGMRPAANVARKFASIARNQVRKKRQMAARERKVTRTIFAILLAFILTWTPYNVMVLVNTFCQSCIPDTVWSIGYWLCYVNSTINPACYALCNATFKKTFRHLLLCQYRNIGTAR
Summary of the method: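 hM4 stably cotransfected with chimeric Gqi5 in CHO-K1 cells. Cells plated overnight at 37 °C, loaded with Fluo-4 AM for 45 min at 37 °C in HBSS/20 mM HEPES/2.5 mM probenecid. Compound pretreated 144 s (0.3% DMSO final), then EC20 ACh, then EC80 ACh 86 s later; kinetic fluorescence at 37 °C.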

[7] = Plasma concentration in rat at 10 mg/kg, po administered as single dose measured at 1 hr; type: ADME, organism-based; design: dose 10 mg/kg, route oral
Summary of the method: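 Rats received a single 10 mg/kg oral dose. At 1 h, drug was measured in brain (ng/g), plasma and hepatic portal vein, and brain:plasma and HPV:plasma ratios were calculated.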

[8] = Plasma clearance in rat at 1mg/kg, iv; type: ADME, organism-based
[9] = Drug uptake in rat brain assessed per gram of tissue at 10 mg/kg, po administered as single dose measured at 1 hr; type: ADME, organism-based; design: dose 10 mg/kg, route oral; conditions: read-out: Drug uptake
Summary of the method: (§2)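 Rats got a single 10 mg/kg oral dose. At a single 1 h time point, brain (ng/g tissue), plasma and hepatic portal vein concentrations were measured, giving brain:plasma and portal vein:plasma ratios. The portal vein:plasma ratio was taken as an indicator of the extent of oxidative metabolism.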

Plasma [10] = experiment: Fraction unbound in human plasma; type: ADME, cell-free; summary of the method: as §1
[11] = Volume of distribution at steady state in rat at 1 mg/kg, iv; type: ADME, organism-based; design: dose 1 mg/kg, route intravenous; conditions: in vivo, read-out: Vdss
[12] = Mean residence time in rat at 1 mg/kg, iv; type: ADME, organism-based; design: dose 1 mg/kg, route intravenous; conditions: in vivo
[13] = target: T3, Muscarinic acetylcholine receptor M2 (Homo sapiens) (UniProt P08172); experiment: Activity at human M2 receptor expressed in CHO cells coexpressing Gqi5 assessed as effect on acetylcholine induced calcium mobilization up to 30 uM incubated for 144 secs prior to acetylcholine addition by Fluo-4-AM staining; type: functional, cell-based
T3 sequence (whole entry): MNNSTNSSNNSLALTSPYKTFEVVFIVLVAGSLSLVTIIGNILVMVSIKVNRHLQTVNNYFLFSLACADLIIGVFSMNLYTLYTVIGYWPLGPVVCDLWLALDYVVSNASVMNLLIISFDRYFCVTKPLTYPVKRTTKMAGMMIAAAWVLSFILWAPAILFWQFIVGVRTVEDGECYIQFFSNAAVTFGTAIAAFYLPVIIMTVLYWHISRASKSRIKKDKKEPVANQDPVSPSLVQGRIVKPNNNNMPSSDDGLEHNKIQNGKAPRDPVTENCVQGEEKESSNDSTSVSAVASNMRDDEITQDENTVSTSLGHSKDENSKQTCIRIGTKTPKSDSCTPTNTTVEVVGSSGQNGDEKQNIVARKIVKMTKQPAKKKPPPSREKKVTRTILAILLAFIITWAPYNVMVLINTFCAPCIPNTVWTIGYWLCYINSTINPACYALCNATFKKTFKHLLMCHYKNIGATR
Summary of the method: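 Off-target mode: CHO-K1 lines stably expressing hM1, hM3 or hM5 (wild-type) or hM2 cotransfected with Gqi5, plated 15,000 cells/well, grown overnight at 37 °C. Fluo-4 AM loading 45 min at 37 °C in HBSS/20 mM HEPES/2.5 mM probenecid. Compound (up to 30 µM, 0.3% DMSO final) added 144 s before ACh. Calcium read kinetically at 37 °C.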

[14] = Drug uptake in rat hepatic portal vein at 10 mg/kg, po administered as single dose measured at 1 hr; type: ADME, organism-based; design: dose 10 mg/kg, route oral; conditions: read-out: Drug uptake; summary of the method: as §2
[15] = Half life in rat at 1 mg/kg, iv; type: ADME, organism-based; design: dose 1 mg/kg, route intravenous; conditions: in vivo
Brain = experiment: Fraction unbound in rat brain homogenate; type: ADME, tissue-based
Summary of the method: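 Binding was measured in rat brain homogenate and reported as % unbound fraction.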

[16] = target: T4, Muscarinic acetylcholine receptor M4 (Homo sapiens) (UniProt P08173); experiment: Positive allosteric modulation of human M4 receptor expressed in CHO-K1 cells coexpressing Gqi5 assessed as potentiation of acetylcholine-mediated calcium mobilization incubated for 144 secs prior to acetylcholine addition by Fluo-4-AM staining relative to acetylcholine; type: functional, cell-based
T4 sequence (whole entry): T2 sequence (P08173 whole entry)
Summary of the method: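 hM4-Gqi5 CHO-K1 cells, plated overnight, loaded with Fluo-4 AM (45 min, 37 °C). Compound (0.3% DMSO final) preincubated 144 s, then ACh EC20 added, and EC80 added 86 s later; 1 mM ACh wells for normalization. Calcium read at 37 °C, normalized to baseline and then to maximal ACh response. EC50 from four-parameter logistic fit; three independent determinations in triplicate.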

[17] = target: T5, Muscarinic acetylcholine receptor M1 (Homo sapiens) (UniProt P11229); experiment: Activity at human M1 receptor expressed in CHO-K1 cells coexpressing Gqi5 assessed as effect on acetylcholine induced calcium mobilization up to 30 uM incubated for 144 secs prior to acetylcholine addition by Fluo-4-AM staining; type: functional, cell-based
T5 sequence (whole entry): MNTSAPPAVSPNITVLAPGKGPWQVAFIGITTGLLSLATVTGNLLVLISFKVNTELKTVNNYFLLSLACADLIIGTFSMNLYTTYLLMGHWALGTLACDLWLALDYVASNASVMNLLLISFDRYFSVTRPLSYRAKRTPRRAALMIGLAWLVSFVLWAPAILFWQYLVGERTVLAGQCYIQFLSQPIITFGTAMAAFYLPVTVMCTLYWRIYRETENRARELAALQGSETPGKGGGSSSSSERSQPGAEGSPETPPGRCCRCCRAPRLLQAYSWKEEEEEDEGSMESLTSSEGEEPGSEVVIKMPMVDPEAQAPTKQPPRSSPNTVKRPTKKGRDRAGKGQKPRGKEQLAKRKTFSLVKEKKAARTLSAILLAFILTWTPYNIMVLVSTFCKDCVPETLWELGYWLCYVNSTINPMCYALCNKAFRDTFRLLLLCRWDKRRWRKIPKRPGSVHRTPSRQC

COc1ccc(C)c2sc(NC(=O)c3ccncc3)nc12
Activity [1]: inactive | CLint scaled [2]: 48.5 mL/min/kg | AUC [3]: 1440 ng·h/mL | Activity [4]: inactive | Fu (Plasma [5]): 3.2% | EC50 [6]: 1.29 µM | concentration at 1 h [7]: 3740 ng/mL | clearance [8]: 11.5 mL/min/kg | concentration at 1 h [9]: 3090 ng/g | Fu (Plasma [10]): 1% | Vd [11]: 0.97 L/kg | MRT [12]: 1.42 h | Activity [13]: inactive | concentration at 1 h [14]: 3070 ng/mL | half-life [15]: 0.95 h | Fu (Brain): 0.9% | %max [16]: 65.2% | Activity [17]: inactive
